Consider eight compounds from ChEMBL document CHEMBL1141591, “Lipophilic modifications to dinucleoside polyphosphates and nucleotides that confer antagonist properties at the platelet P2Y12 receptor” (J Med Chem, 2008).

Active and inactive are the calls of the source. The rule behind the calls is not given here.

The target of experiment [1] is T1, P2Y purinoceptor 2 (Homo sapiens, UniProt P41231). The experiment can be described thus: Agonist activity at P2Y2 receptor expressed in human 1321 cells at 100 uM by calcium mobilization assay. It is filed as functional, cell-based. An outline of the steps:
(§1)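 1321N1 human astrocytoma cells expressing the recombinant receptor were loaded with Fluo-3 AM (2.5 µM final) for 60 min at 25 °C. Assay buffer: KCl 10, NaCl 118, CaCl2 2.5, MgCl2 1, HEPES 20, glucose 10 mM, pH 7.4. Cells were washed and then stimulated with compound. Intracellular calcium was read as the change in fluorescence (FLIPR). Values are EC50 in µM. SR means 5–20% of maximal response at the top concentration, usually 100 µM. NR means no response.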

Experiment [2] addresses T2, P2Y purinoceptor 6 (Homo sapiens, UniProt Q15077). The experiment can be described thus: Agonist activity at P2Y6 receptor expressed in human 1321 cells by calcium mobilization assay. It is filed as functional, cell-based. The gist of the method: as §1
For orientation: Calcium flux is commonly read through the fluorescence of an indicator in the cells.

The target of experiment [3] is T3, P2Y purinoceptor 1 (Homo sapiens, UniProt P47900). The experiment can be described thus: Agonist activity at human recombinant P2Y1 receptor expressed in human 1321 cells at 100 uM by calcium mobilization assay. Type of experiment: functional, cell-based. An outline of the steps: as §1
T3 sequence (P47900 whole entry): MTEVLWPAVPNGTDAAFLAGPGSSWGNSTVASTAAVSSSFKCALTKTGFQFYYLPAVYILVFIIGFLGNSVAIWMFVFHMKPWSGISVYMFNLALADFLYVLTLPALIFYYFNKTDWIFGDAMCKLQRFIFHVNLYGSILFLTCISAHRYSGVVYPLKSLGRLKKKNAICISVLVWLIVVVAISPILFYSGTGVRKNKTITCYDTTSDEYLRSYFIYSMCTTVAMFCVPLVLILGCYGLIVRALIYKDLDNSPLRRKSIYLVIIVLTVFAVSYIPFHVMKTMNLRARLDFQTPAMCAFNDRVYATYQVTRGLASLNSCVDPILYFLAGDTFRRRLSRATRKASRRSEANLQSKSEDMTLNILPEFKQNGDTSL
For experiment [4], the target named is P2Y purinoceptor 12 (Homo sapiens) (UniProt Q9H244). The experiment can be described thus: Antagonist activity at P2Y12 receptor assessed as inhibition of ADP-induced human platelet aggregation by washed platelet assay at 100 uM. It is filed as functional. The gist of the method:
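Blood from healthy volunteers was anticoagulated with ACD and spun at 180g for 15 min to give PRP. Platelets were washed three times in HEPES-buffered saline, pH 7.4, with 0.2% BSA and 5 µM PGI2, then resuspended with 0.25 U/mL apyrase. The suspension held 1 mg/mL fibrinogen at 37 °C, stirred at 1000 rpm. Compound (usually 1 nM–100 µM) was added for 2 min, then ADP at EC90 (usually 1–10 µM). Optical aggregation was recorded for 8 min. IC50 came from a four-parameter logistic fit.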

Experiment [5] has as its target T1, P2Y purinoceptor 2. The experiment can be described thus: Agonist activity at P2Y2 receptor expressed in human 1321 cells by calcium mobilization assay. Type of experiment: functional, cell-based.
The target of experiment [6] is T3, P2Y purinoceptor 1. Briefly: Agonist at human recombinant P2Y1 receptor expressed in human 1321 cells by calcium mobilization assay. It is filed as functional, cell-based. The gist of the method: as §1
The target in experiment [7] is P2Y purinoceptor 12 (Homo sapiens) (UniProt Q9H244). Briefly: Reversal of antagonist activity at P2Y12 receptor in human washed platelets pretreated at 50 uM for 3 mins before addition of 2-Me-S-ADP and fibrinogen. Type of experiment: functional. The gist of the method: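 Washed human platelets were incubated with 50 µM antagonist for 3 min at 37 °C without fibrinogen. One set was then stimulated directly with 2-MeS-ADP plus fibrinogen. The other set was centrifuged once, resuspended in drug-free medium, and then stimulated. Optical aggregation was monitored for 6–8 min.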
Chain of P2Y purinoceptor 12 (Homo sapiens) (Q9H244 whole entry): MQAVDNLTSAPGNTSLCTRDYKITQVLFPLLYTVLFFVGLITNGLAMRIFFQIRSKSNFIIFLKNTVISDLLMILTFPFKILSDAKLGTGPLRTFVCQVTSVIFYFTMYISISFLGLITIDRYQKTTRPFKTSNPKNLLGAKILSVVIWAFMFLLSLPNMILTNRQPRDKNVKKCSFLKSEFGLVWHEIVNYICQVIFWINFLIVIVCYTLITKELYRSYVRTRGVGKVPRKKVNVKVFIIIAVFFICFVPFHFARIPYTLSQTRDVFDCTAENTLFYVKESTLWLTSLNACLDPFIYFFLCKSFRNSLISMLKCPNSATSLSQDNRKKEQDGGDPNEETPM

Experiment [8] has as its target T2, P2Y purinoceptor 6. The experiment can be described thus: Agonist activity at P2Y6 receptor expressed in human 1321 cells at 100 uM by calcium mobilization assay. It is filed as functional, cell-based. An outline of the steps: as §1
Experiment [9] addresses P2Y purinoceptor 12 (Homo sapiens) (UniProt Q9H244). The experiment can be described thus: Antagonist activity at P2Y12 receptor assessed as inhibition of 2-MeS-ADP-induced human platelet aggregation. Type of experiment: functional. An outline of the steps:
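Washed human platelets (ACD-anticoagulated blood, PGI2/apyrase washes) with 1 mg/mL fibrinogen at 37 °C, stirred. Concentration–response curves to 2-MeS-ADP were run alone and with antagonist at 1, 3, 10, 30 or 100 µM. Aggregation was read optically. Schild (Arunlakshana-Schild) analysis gave KB and slope.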

T2 sequence (Q15077 whole entry): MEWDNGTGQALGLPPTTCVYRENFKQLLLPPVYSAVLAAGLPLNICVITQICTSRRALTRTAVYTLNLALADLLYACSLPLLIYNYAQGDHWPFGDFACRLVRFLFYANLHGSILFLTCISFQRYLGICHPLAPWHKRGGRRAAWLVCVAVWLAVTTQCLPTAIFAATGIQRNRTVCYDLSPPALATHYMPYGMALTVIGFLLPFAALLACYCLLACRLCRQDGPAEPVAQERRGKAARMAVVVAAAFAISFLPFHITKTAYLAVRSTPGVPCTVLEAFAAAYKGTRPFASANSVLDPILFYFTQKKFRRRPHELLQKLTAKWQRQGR
T1 sequence (P41231 whole entry): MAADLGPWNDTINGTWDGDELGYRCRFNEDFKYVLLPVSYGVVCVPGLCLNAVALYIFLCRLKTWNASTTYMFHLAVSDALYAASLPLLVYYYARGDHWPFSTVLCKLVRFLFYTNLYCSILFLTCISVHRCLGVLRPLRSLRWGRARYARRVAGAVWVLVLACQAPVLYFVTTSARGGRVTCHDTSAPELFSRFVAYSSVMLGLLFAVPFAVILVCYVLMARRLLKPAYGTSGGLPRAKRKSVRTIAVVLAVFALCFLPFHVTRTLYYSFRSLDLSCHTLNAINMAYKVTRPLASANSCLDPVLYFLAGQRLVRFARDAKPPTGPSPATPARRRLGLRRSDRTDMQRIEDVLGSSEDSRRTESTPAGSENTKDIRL

As for `O=c1ccn([C@@H]2O[C@H](COP(=O)(O)OP(=O)(O)OP(=O)(O)OC[C@@H]3O[C@H](n4ccc(=O)[nH]c4=O)[C@@H](O)[C@H]3O)[C@H]3OC(Cc4ccccc4)O[C@H]32)c(=O)[nH]1` (some centres undefined), the result at P2Y purinoceptor 2 [1] and at P2Y purinoceptor 1 [3] was inactive. Moreover, at P2Y purinoceptor 6 [2], the half-maximal effective concentration (EC50) (commonly the midpoint of the concentration-response curve) came out at 0.154 µM.
Take `O=c1ccn([C@@H]2O[C@H](COP(=O)(O)OP(=O)(O)OP(=O)(O)OP(=O)(O)OC[C@@H]3O[C@H](n4ccc(=O)[nH]c4=O)[C@@H](O)[C@H]3O)[C@@H](O)[C@H]2O)c(=O)[nH]1`: the EC50 on P2Y purinoceptor 6 [2] amounted to 18.6 µM. In addition, the outcome (in experiment [4]; on P2Y purinoceptor 1 [3]) was inactive.
On to `O=C(Nc1ccccc1)Nc1ncnc2c1ncn2[C@@H]1O[C@H](COP(=O)(O)OP(=O)(O)O)[C@@H](O)[C@H]1O`, for which the results for the EC50 at P2Y purinoceptor 6 [2], on P2Y purinoceptor 2 [5] and on P2Y purinoceptor 1 [6] were 9.75 µM, 9.4 µM and 2.63 µM, respectively.
Turning to `O=c1ccn([C@@H]2O[C@H](COP(=O)(O)OP(=O)(O)OP(=O)(O)OC[C@@H]3O[C@H](n4ccc(=O)[nH]c4=O)[C@@H](O)[C@H]3O)[C@@H](O)[C@H]2O)c(=O)[nH]1`, the EC50 was found to be 0.4 µM at P2Y purinoceptor 6 [2] and 13.5 µM on P2Y purinoceptor 2 [5]. Besides, the outcome (in [4]; at P2Y purinoceptor 1 [3]) was inactive.
In the case of `O=c1ccn([C@@H]2O[C@H](COP(=O)(O)OP(=O)(O)OP(=O)(O)OP(=O)(O)OC[C@@H]3O[C@H](n4ccc(=O)[nH]c4=O)[C@H]4OC(Cc5ccccc5)O[C@H]43)[C@H]3OC(Cc4ccccc4)O[C@H]32)c(=O)[nH]1` (some centres undefined), on P2Y purinoceptor 2 [5], the EC50 was 14.6 µM. Besides, the result in experiment [7] was Active. The Activity on P2Y purinoceptor 6 [8] was greater than 5%. The Kb – broadly, the equilibrium dissociation constant of an antagonist, usually derived from a functional assay – in experiment [9] was 0.249 µM. Besides, the outcome on P2Y purinoceptor 1 [3] was inactive.
Turning to `Nc1ncnc2c1ncn2[C@@H]1O[C@H](COP(=O)(O)OP(=O)(O)O)[C@H]2O[C@@H](Cc3ccccc3)O[C@H]21`, the EC50 is 13.9 µM at P2Y purinoceptor 2 [5] and 4.39 µM on P2Y purinoceptor 1 [6]. Further, on P2Y purinoceptor 6 [8], the outcome was inactive.
Consider `Nc1ncnc2c1ncn2[C@@H]1O[C@H](COP(=O)(O)OP(=O)(O)OP(=O)(O)OP(=O)(O)OC[C@@H]2O[C@H](n3cnc4c(N)ncnc43)[C@@H](O)[C@H]2O)[C@@H](O)[C@H]1O`, for which the EC50 worked out at 0.072 µM at P2Y purinoceptor 2 [5] and 0.426 µM at P2Y purinoceptor 1 [6]. For the same compound, the inhibition (in general, the share of the control response that was lost under treatment) in [4] was found to be 63%. For the same compound, the result on P2Y purinoceptor 6 [8] was inactive.
As for `CCCC1O[C@@H]2[C@H](O1)[C@@H](COP(=O)(O)OP(=O)(O)OP(=O)(O)OP(=O)(O)OC[C@@H]1O[C@H](n3ccc(=O)[nH]c3=O)[C@@H](O)[C@H]1O)O[C@H]2n1ccc(=O)[nH]c1=O` (some centres undefined), the results for the EC50 on P2Y purinoceptor 6 [2] and on P2Y purinoceptor 2 [5] were 30 µM and 0.098 µM, respectively. The inhibition in experiment [4] was 44%. Further, the outcome on P2Y purinoceptor 1 [3] was inactive.
